Test results reported in ChEMBL document CHEMBL1828498, “Identification and characterization of a novel integrin-linked kinase inhibitor” (J Med Chem, 2011).
Active and inactive are the calls of the source. The rule behind the calls is not given here.

Columns and labels:
[1] = target: T1, 3-phosphoinositide-dependent protein kinase 1 (Homo sapiens) (UniProt O15530); test: Inhibition of PDK2 in human PC3 cells assessed as Akt Thr-308 dephosphorylation by Western blot analysis; format: functional, cell-based; conditions: PC-3
T1 sequence (whole entry): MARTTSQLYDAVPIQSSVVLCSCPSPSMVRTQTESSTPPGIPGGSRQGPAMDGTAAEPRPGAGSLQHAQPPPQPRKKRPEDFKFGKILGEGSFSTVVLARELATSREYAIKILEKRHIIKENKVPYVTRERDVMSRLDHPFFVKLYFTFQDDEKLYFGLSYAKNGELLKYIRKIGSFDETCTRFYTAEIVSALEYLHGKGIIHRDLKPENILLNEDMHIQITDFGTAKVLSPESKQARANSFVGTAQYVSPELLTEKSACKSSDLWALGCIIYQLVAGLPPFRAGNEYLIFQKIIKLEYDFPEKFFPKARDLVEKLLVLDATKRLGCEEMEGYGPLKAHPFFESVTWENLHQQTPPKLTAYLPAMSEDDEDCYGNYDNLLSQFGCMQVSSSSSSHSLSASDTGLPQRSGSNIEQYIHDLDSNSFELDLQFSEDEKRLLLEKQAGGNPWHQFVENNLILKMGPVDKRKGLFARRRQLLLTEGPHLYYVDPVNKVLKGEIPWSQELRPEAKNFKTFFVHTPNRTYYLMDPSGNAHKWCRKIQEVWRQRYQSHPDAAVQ
How it was run: (§1)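 Cells exposed 24 h in 5% FBS medium, final DMSO 0.1%; lysed in 1% SDS/10 mM EDTA/50 mM Tris pH 8.1, equal protein on SDS-PAGE, nitrocellulose, primary antibody 1:1000 at 4°C for 2 h, HRP secondary 1:5000, ECL detection; blots representative of three independent experiments.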

[2] = test system: 3-phosphoinositide dependent protein kinase-2, PDK2; test: Inhibition of PDK2 in human PC3 cells assessed as Akt Ser-473 dephosphorylation by Western blot analysis; format: functional, cell-based; conditions: PC-3; how it was run: as §1

SMILES | inhibition [1] | inhibition [2]
COc1cc([N+](=O)[O-])ccc1S(=O)(=O)N1CCN(c2ccc(-n3nc(C(F)(F)F)cc3-c3ccc4c(ccc5ccccc54)c3)cc2)CC1 | inactive | inactive
COc1ccc(S(=O)(=O)N2CCN(c3ccc(-n4nc(C(F)(F)F)cc4-c4ccc5c(ccc6ccccc65)c4)cc3)CC2)cc1 | inactive | inactive
NC(=O)c1cccc(C(=O)N2CCN(c3ccc(-n4nc(C(F)(F)F)cc4-c4ccc5c(ccc6ccccc65)c4)cc3)CC2)c1 | inactive | inactive
NCCCC[C@H](N)C(=O)Nc1ccc(-n2nc(C(F)(F)F)cc2-c2ccc(-c3ccc(C(F)(F)F)cc3)cc2)cc1 | inactive | inactive
Nc1ccc(C(=O)N2CCN(c3ccc(-n4nc(C(F)(F)F)cc4-c4ccc5c(ccc6ccccc65)c4)cc3)CC2)cc1 | inactive | inactive
CNC(=O)CCc1cc(-c2ccc(-c3ccc(C(F)(F)F)cc3)cc2)n(-c2ccc(NC(=O)CCN)cc2)n1 | inactive | inactive

The next lines start with results.

inhibition [1] | SMILES | inhibition [2]
inactive | CNC(=O)c1cc(-c2ccc3c(ccc4ccccc43)c2)n(-c2ccc(NC(=O)CN)cc2)n1 | inactive
inactive | NC(=O)CNc1ccc(-n2nc(C(F)(F)F)cc2-c2ccc3c(ccc4ccccc43)c2)cc1 | inactive
inactive | CC(C)NC(=O)c1cc(-c2ccc(-c3ccc(C(F)(F)F)cc3)cc2)n(-c2ccc(NC(=O)CCN)cc2)n1 | inactive
inactive | NCC(=O)Nc1ccc(-n2nc(C(F)(F)F)cc2-c2ccc3c(c2)oc2ccccc23)cc1 | inactive
